Rows were chosen to be rich in hits. Some 0.58% of all compounds tested hit in one or more screens of this group.
OXTR agonist: human OXTR agonists, primary screen, fluorescence, CHO-OTR cells, Fluo-8 calcium; 320,000 compounds, 0.32% hits; Fluo-8 calcium fluorescence; normalized: DMSO 0%, oxytocin 100%; activation, % at 3 µM; Oxytocin receptor (Homo sapiens), P30559;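 active means activation above the mean of all tested compounds plus 3 SD, cutoff set per screening run, cut at about 20% in these data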;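 further: peak over basal fluorescence ratio from a 100 s FLIPR kinetic read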
V1R ag counter: agonists of human V1a receptor, primary screen, counter-screen for OXTR agonist project, fluorescence, CHO-V1R cells. Vasopressin V1a receptor (Homo sapiens), P37288. Fluo-8 calcium fluorescence, agonist mode; 0% DMSO, 100% 3 nM vasopressin. activation, % at 3 µM. 320,000 compounds, 0.25% hits. AID 2797, 2010;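 active means activation above the mean activation of all tested compounds plus 3 SD, per screening run, cut at about 20% in these data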;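 further: signal is peak over basal fluorescence ratio across a 100 second FLIPR read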
OXTR potentiator: human OXTR potentiators, primary screen, fluorescence, CHO-OTR cells, Fluo-8 calcium; activation, % at 3 µM; Fluo-8 calcium fluorescence, potentiator mode; 0% = oxytocin EC15, 100% = EC100; 320,000 compounds, 0.061% hits; Oxytocin receptor (Homo sapiens), P30559;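 active means activation above that plate's cutoff, the mean activation of tested compounds plus 3 SD, cut at about 6.6% in these data, passing the limit was not always enough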;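 further: 100% uses oxytocin at 75 nM as the full agonist control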
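Assay system: CHO-OTR cells, human receptor / Also added: oxytocin at about EC15, sub-maximal agonist stimulus / Dosing: single dose, 3.0 µM nominal final compound concentration / Incubation: 6 min pre-incubation, 100 s read / Technique: Fluo-8 calcium dye fluorescence / Read-out: % activation vs EC15 and EC100 oxytocin / Benchmarks: EC15 oxytocin low, 75 nM oxytocin high / Replicates: singlicate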
TRPN1 ag: zebrafish TRPN1 channel agonists, primary screen, cell-based, HEK293, calcium fluorescence; 220,000 compounds, 0.18% hits; transient receptor potential cation channel N1 (TRPN1/NompC), Danio rerio; HEK293 zebrafish TRPN1-YFP, Fluo-8 calcium fluorescence; 100% = response to 87 µM carbachol; activation, % at 3 µM;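 active means activation above its plate's cutoff, the mean activation of test wells on that plate plus 3 SD, cut at about 19% in these data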;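 further: 0% = DMSO alone and 100% = 87 µM carbachol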
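Material: zebrafish TRPN1-YFP in HEK293 cells; Doses: single test compound dose, 3 µM nominal, 0.3% DMSO; Timing: dye loading 1 h at 37 °C, then 30 min room temperature; Technique: intracellular calcium fluorescence with Fluo-8; Benchmarks: high carbachol 87 µM, low DMSO alone.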
TRPML3 ag: human TRPML3 channel agonists, primary screen, cell-based, HEK293 TRPML3-YFP, Fluo-8 calcium fluorescence, 3 µM | Mucolipin-3 (Homo sapiens), Q8TDD5 | 100% = the carbachol control signal | activation, % at 3 µM | 220,000 compounds, 0.29% hits | AID 1448, 2008;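 active means activation above its plate's cutoff, the mean activation of the plate's test wells plus 3 SD, cut at about 12% in these data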;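 further: 0% = DMSO only wells and 100% = carbachol wells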
Target sequence (Q8TDD5 whole entry, looked up): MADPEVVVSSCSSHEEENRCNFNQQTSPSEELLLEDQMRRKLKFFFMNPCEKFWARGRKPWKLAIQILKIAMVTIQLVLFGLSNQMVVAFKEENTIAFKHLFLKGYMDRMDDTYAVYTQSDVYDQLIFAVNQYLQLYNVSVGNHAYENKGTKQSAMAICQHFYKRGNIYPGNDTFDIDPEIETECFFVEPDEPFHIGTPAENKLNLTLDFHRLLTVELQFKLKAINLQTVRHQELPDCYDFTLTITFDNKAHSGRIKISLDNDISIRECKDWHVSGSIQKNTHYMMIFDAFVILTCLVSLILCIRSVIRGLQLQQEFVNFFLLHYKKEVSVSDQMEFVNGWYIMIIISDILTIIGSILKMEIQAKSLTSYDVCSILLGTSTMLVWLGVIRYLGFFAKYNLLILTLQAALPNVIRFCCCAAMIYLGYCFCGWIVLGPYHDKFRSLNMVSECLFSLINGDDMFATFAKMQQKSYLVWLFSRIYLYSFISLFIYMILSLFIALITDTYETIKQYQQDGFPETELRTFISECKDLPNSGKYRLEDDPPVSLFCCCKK
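system = HEK293 cells stably carrying human TRPML3-YFP | doses = one concentration, 3 µM nominal, 0.3% DMSO | timing = dye loading 1 h 37 °C then 30 min ambient, 125 s read | detection = Fluo-8 calcium dye fluorescence, ex 470-495, em 515-575 nm | benchmarks = high control carbachol 87 µM, low control DMSO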
Starred values were filed as active, the others as inactive.

`CC(NC(=O)Nc1nnc(C(F)(F)F)s1)(C(F)(F)F)C(F)(F)F` gave OXTR agonist 14, V1R ag counter 9, OXTR potentiator -11, TRPN1 ag 26* and TRPML3 ag 21*.
For CCOc1ccc(NS(=O)(=O)c2ccc(C(=O)NCC(C)(C)N3CCOCC3)cc2)cc1 the results were OXTR agonist 7, V1R ag counter 8 and OXTR potentiator -4.
COc1cc(OC)c(/C=C2\SC(=O)N(CC(=O)Nc3ccccc3F)C2=O)c(OC)c1 was read as OXTR agonist 0, V1R ag counter 0 and OXTR potentiator -9.
Screening CCOC(=O)c1c(C)oc2ccc(O)c(CN(C)C)c12 returned OXTR agonist 0, V1R ag counter 1, OXTR potentiator -3, TRPN1 ag 0 and TRPML3 ag 1.
`CCCCc1ccc(N/C(N)=N/c2nc(C)cc(C)n2)cc1` gave OXTR agonist 58*, V1R ag counter 62*, OXTR potentiator -20, TRPN1 ag 109* and TRPML3 ag 80*.
For COC(=O)c1ccc(-c2ccc(/C=N/NC(=O)CC3(C)OCCCO3)o2)cc1 the results were OXTR agonist -1, V1R ag counter -1, OXTR potentiator -6, TRPN1 ag -1 and TRPML3 ag -1.
CCCCCCCCCCCCCCCCn1cc[n+](C)c1 was read as OXTR agonist 25*, V1R ag counter 35*, OXTR potentiator -20, TRPN1 ag 1 and TRPML3 ag 0.
CCOC(=O)N1CCN(C(=O)c2ccc(N(C)S(C)(=O)=O)cc2)CC1 was read as OXTR agonist -1, V1R ag counter 0, OXTR potentiator -15, TRPN1 ag 1 and TRPML3 ag 1.
Screening COc1ccc(C(=O)CCN2CCC(C)CC2)cc1 returned OXTR agonist 1, V1R ag counter 1 and OXTR potentiator -8.
`COC(=O)c1cc(NC(=S)N2CCN(c3ccccn3)CC2)cc(C(=O)OC)c1` gave OXTR agonist -2, V1R ag counter -1, OXTR potentiator -4, TRPN1 ag -2 and TRPML3 ag 0.
For C#CCOCCOCCOCCNc1nc(N2CCN(C(=O)CCCCCCCCCCNC(=O)[C@H]([C@@H](C)CC)n3cc(CCCCCN)nn3)CC2)nc(N2CCN(C(=O)CCCCCCCCCCNC(=O)[C@@H]([C@H](C)O)n3cc(C)nn3)CC2)n1 the results were OXTR agonist 37*, V1R ag counter 58* and OXTR potentiator -13.
Screening CC(=O)[C@]1(O)Cc2c(O)c3c(c(O)c2[C@@H](O[C@H]2C[C@H](N)[C@H](O)[C@H](C)O2)C1)C(=O)c1ccccc1C3=O returned OXTR agonist 77*, V1R ag counter 40* and OXTR potentiator -16.
CCC(=O)c1ccc(OC(=O)c2ccc(Br)o2)cc1 was read as OXTR agonist 35*, V1R ag counter 44*, OXTR potentiator -21, TRPN1 ag 0 and TRPML3 ag 0.
Screening COc1cccc(CNCc2ccc(OC)cc2OC)c1 returned OXTR agonist 2, V1R ag counter 3 and OXTR potentiator -1.
For N=C1/C(=C\c2coc3ccccc3c2=O)C(=O)N=C2SC(c3ccncc3)=NN12 the results were OXTR agonist 92*, V1R ag counter 98*, OXTR potentiator -8, TRPN1 ag 61* and TRPML3 ag 34*.
Screening COc1ccc(N=Nc2nc3cc(Br)c(Br)cc3n2C)c(OC)c1 returned OXTR agonist 10, V1R ag counter 7, OXTR potentiator -7, TRPN1 ag 25* and TRPML3 ag 20*.
`Cc1cc(=O)oc2cc(OCC(=O)NCc3cccnc3)ccc12` gave OXTR agonist 2, V1R ag counter 0, OXTR potentiator -15, TRPN1 ag 0 and TRPML3 ag 0.
Screening COc1ccc(C(=O)NC(=S)NNC(=O)c2ccccc2O)cc1 returned OXTR agonist 8, V1R ag counter 5 and OXTR potentiator -16.
COc1ccc(C(=O)N2CCCC(N3CCN(c4ccccc4OC)CC3)C2)c(OC)n1 (stereo not given) was read as OXTR agonist -2, V1R ag counter -1 and OXTR potentiator -19.
For FC(F)(F)c1cnc(NNC(=S)Nc2ccc(Cl)cc2)c(Cl)c1 the results were OXTR agonist 15, V1R ag counter 11, OXTR potentiator -5, TRPN1 ag 26* and TRPML3 ag 18*.
`COc1cccc(NC(=O)Nc2nc(SC)ns2)c1` gave OXTR agonist 12, V1R ag counter 10 and OXTR potentiator -8.
Screening CC[n+]1c(/C=C2\Sc3ccccc3N2C)ccc2cccc(C)c21 returned TRPN1 ag 42* and TRPML3 ag 18*.
`COc1ccc(NC(=O)CSc2nnc(Cc3ccccc3)c(=O)n2N)c(OC)c1` gave OXTR agonist -2, V1R ag counter -1 and OXTR potentiator -2.
S=c1[nH]nc(-c2cc(-c3ccco3)[nH]n2)n1-c1ccccc1Cl was read as OXTR agonist -1, V1R ag counter 1, OXTR potentiator -15, TRPN1 ag -1 and TRPML3 ag 0.
NC(CCCCc1ccccc1)c1cccc2ccccc12 (stereo not given) was read as OXTR agonist 21*, V1R ag counter 3 and OXTR potentiator -16.
`COc1ccc(C(=O)NC(=S)NNC(=O)c2ccccc2C)cc1` gave OXTR agonist 58*, V1R ag counter 60* and OXTR potentiator -22.
For Cc1cc(C)cc(NC(=S)Nc2ccc(Cl)c(Cl)c2)c1 the results were OXTR agonist 6, V1R ag counter 2, OXTR potentiator -9, TRPN1 ag 1 and TRPML3 ag 1.
Screening CC(OC(=O)c1c2c(nc3ccccc13)/C(=C\c1ccc3c(c1)OCO3)CCC2)C(=O)Nc1ccc(S(N)(=O)=O)cc1 (stereo not given) returned TRPN1 ag 28* and TRPML3 ag 22*.
Screening O=C(NCc1cccc(C(F)(F)F)c1)c1cccc2c1C(=O)c1ccc(N3CCC(Cc4ccccc4)CC3)cc1S2(=O)=O returned OXTR agonist 23*, V1R ag counter 24* and OXTR potentiator -11.
